The structures appear in SMILES notation. The source made the active and inactive calls. No cut-off for these calls is given here.

Nine compounds from ChEMBL document CHEMBL2034844, “Novel multi-functional nitrones for treatment of ischemic stroke” (2012) can be followed below.

In assay [1] the test system is Neuron. Put plainly: Neuroprotective activity against t-BHP-induced rat cerebellar granule neuronal damage at 1000 uM preincubated for 30 mins prior t-BHP challenge measured after 4 hrs by MTT assay (reference value: 49.4%). The class given is functional. A general note: Formazan colour is commonly taken as a measure of viable cells.
For assay [2], the system named is Neuron. Put plainly: Neuroprotective activity against t-BHP-induced rat cerebellar granule neuronal damage at 100 uM preincubated for 30 mins prior t-BHP challenge measured after 4 hrs by MTT assay (reference value: 49.4%). The class given is functional, cell-based.
Assay [3] in a line: Antioxidant activity assessed as peroxynitrite radical-scavenging activity at 1 to 1000 uM by SIN-1 based chemiluminescence assay. The class given is functional. Summed up: (§1)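 Peroxynitrite generated from SIN-1 dissolved in 0.1 M PBS. The mix held PBS, luminol, compound or PBS control, and SIN-1 added last to start the reaction; read-out was chemiluminescence.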
The subject of assay [4] is Radical scavenging activity. Put plainly: Antioxidant activity assessed as DPPH radical-scavenging activity at 0.5 to 4 mM by spectrophotometry. Format: functional. Summed up:
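50 µL methanolic compound solution mixed with 150 µL methanolic DPPH; absorbance at 515 nm followed continuously until stable (50 min); clearance (%) calculated from the control absorbance and the reaction absorbance at 50 min.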

Another assay deals with Platelet. Put plainly: Inhibition of platelet aggregation in New Zealand rabbit platelet rich plasma assessed as maximum platelet aggregation at 2 mM after 8 mins by platelet aggregometry (reference value: 57.3 +/- 8.3%). Further details: scale not given: the % may be the effect or the level left. The class given is functional, Oryctolagus cuniculus.
Assay [5] in a line: Antioxidant activity assessed as superoxide anion-scavenging activity at 125 to 1000 uM by spectrophotometry. Format: functional. Summed up: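 Glass-cuvette mix of Tris–HCl buffer (pH 8.2), pyrogallic acid solution (0.16 mmol/L) and test sample at final 125, 250, 500 and 1000 µM; pyrogallol-autoxidation superoxide assay.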
The subject of a further assay is Rattus norvegicus. Nature of the assay: Neuroprotective activity in Sprague-Dawley rat tMCAO model assessed as reduction in total brain infarct volume at 110 mg/kg, ip after 24 hrs by TTC staining relative to control. Format: functional. Also noted: scale not given: the % may be the effect or the level left. As to conditions: route intraperitoneal. Summed up:
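Adult male Sprague–Dawley rats (260–310 g), chloral hydrate anaesthesia; nylon suture occluding right MCA for 2 h, then reperfusion. Only rats with neurological score 2 or 3 used; body temperature held at 37 °C. Dosed ip 2 h after MCAO; saline vehicle controls. Killed after 22 h reperfusion; six 2-mm coronal slices stained with 0.5% TTC, 37 °C, 30 min; infarct volume by image analysis; n = 13/group.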

A short description of assay [6]: Antioxidant activity assessed as peroxynitrite radical-scavenging activity at 1 uM by SIN-1 based chemiluminescence assay. Format: functional. The gist of the method:
as §1

Assay [7] in a line: Antioxidant activity assessed as peroxynitrite radical-scavenging activity at 1000 uM by SIN-1 based chemiluminescence assay. Format: functional. Summed up: as §1
Assay [8] in a line: Antioxidant activity assessed as hydroxyl radical-scavenging activity at 1000 uM by monitoring p-NDA bleaching using spectrophotometry. Format: functional. Summed up: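 Fenton-generated hydroxyl radical from FeSO4 (final 4.0 mM) and freshly prepared H2O2 (7.3 mM). p-NDA was prepared at 1.6 mM in 50 mM NaCl. Compounds were dissolved in double-distilled water at final 125–1000 µM. p-NDA bleaching was followed as absorbance loss at 440 nm over 100 s; clearance (%) was calculated from absorbance at 0 and 100 s.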

For `CC(C)(C)/[N+]([O-])=C/c1cnc2ccccc2n1`, in the assay on Neuron [1], the Activity worked out at 53.9%. Besides, the outcome (in the assay on Neuron [2]; in assay [3]) was inactive. Further, the outcome in assay [4] was Active.
`CC(C)(C)/[N+]([O-])=C/c1cccc2nccnc12` registered an Activity in the assay on Neuron [1] of 54.8%. The outcome (in the assay on Neuron [2]; in assay [3]) was inactive. For the same compound, the outcome in assay [4] was Active.
For `CCCc1nccnc1/C=[N+](\[O-])C(C)(C)C`, the result (with Neuron [1]; in the assay with Neuron [2]; in assay [5]; in [3]; in assay [4]) was Active. In addition, the figures for the Activity with Neuron [1] (record 2) and with Platelet were 66% and 48%, respectively.
Take `Cc1nc(C)c(C)nc1C` [LIGUSTRAZINE]: the Activity in the assay with Neuron [1] turned out to be 58.4%; in the assay with Platelet, 42.9%. The outcome in assay [5] and in [3] was inactive. The result in assay [4] was Active.
`CC(C)(C)/[N+]([O-])=C\c1ccccc1`: in [5], the outcome was inactive. The result in assay [3] and in [4] was Active.
With `Cc1nc(/C=[N+](\[O-])C(C)(C)C)c(C)nc1/C=[N+](\[O-])C(C)(C)C`, the Activity in the assay on Neuron [1] was determined as 80.6%; in the assay with Rattus norvegicus, 65%; with Platelet, 37.7%; in assay [6], 31.9%; in [7], 99.4%. For the same compound, the outcome (in the assay on Neuron [2]; in assay [5]; in assay [4]) was Active.
As for `CC(=O)Oc1ccccc1C(=O)O` [ASPIRIN], the Activity with Platelet worked out at 26.6%.
For the compound `CCc1nccnc1/C=[N+](\[O-])C(C)(C)C`, the outcome (in the assay with Neuron [1]; in the assay on Neuron [2]; in assay [5]; in assay [3]) was Active. Besides, the Activity in the assay on Neuron [1] (record 2) was 64.6%; with Platelet, 33.8%.
For `Cc1nc(C)c(CN(Cc2nc(C)c(C)nc2C)C(C)(C)C)nc1C`, the Activity in the assay on Neuron [1] was found to be 75.5%; in the assay on Platelet, 44.3%; in assay [8], 100%. The outcome (with Neuron [2]; in [4]) was Active. In addition, the result in assay [5] and in [3] was inactive.
